Results from different studies.
Each line is one published result; the experiments were not run side by side.

c1ccc(-c2nc(N3CCCC3c3ccccn3)c3ccccc3n2)nc1 (stereo not shown)
Papp (PAMPA; 10 µM, 3 h, pH 7.4): 21.4 ×10⁻⁶ cm/s

CCOC(=O)[C@@]12C[C@@H]1[C@@H](n1ccc3c(NC)nc(C#Cc4ccc(Cl)s4)nc31)[C@H](O)[C@@H]2O
AUC(0-t) (male Sprague-Dawley rat, plasma; oral, 1 mg/kg): 34 ng·h/mL

CCCCCCCCCCCCCCCCOP(=O)([O-])OCC[N+](C)(C)C
CC50 (DH82; cell growth or viability, MTS; 24 h): > 20 µM

c1ccc(C2CCN(c3nc(-c4cnn5c4CCCC5)nc4ccccc34)C2)nc1 (stereo not shown)
Papp (PAMPA; 10 µM, 3 h, pH 7.4): 36.7 ×10⁻⁶ cm/s

CONc1ccnc(Nc2cccc(-c3cccnc3)c2)n1
Papp (PAMPA; 50 nM, 30 min): 1300 ×10⁻⁶ cm/s

CC(=O)O[C@@H]1c2c(ccc3ccc(=O)oc23)OC(C)(C)[C@@H]1OC(=O)C1(C)OC1C (stereo partly shown)
IC50 (HCT-116; cell growth or viability, WST-1): 49.9 µM

Cn1ccnc1CNc1nc(-c2ccccn2)nc2ccccc12
Papp (PAMPA; 10 µM, 3 h, pH 7.4): 27 ×10⁻⁶ cm/s

CC(C)Nc1ccnc(Nc2cccc(-c3cc[nH]n3)c2)n1
Papp (PAMPA; 50 nM, 30 min): 1740 ×10⁻⁶ cm/s

COC(=O)c1c(C)ncn1CC(c1c[nH]c2ccc(C)cc12)c1c[nH]c2ccc(C)cc12
CC50 (DH82; cell growth or viability, MTS; 24 h): > 20 µM

CC1(C)CC[C@]2(C)CC[C@]3(C)[C@H]4CC=C5[C@@H](CC[C@H](O)C5(C)C)[C@]4(C)CC[C@@]3(C)[C@@H]2C1
IC50 (HCT-116; cell growth or viability, WST-1): 66.5 µM
